In ChEMBL document CHEMBL1141874, “Synthesis and biological evaluation of novel bisheterocycle-containing compounds as potential anti-influenza virus agents” (Bioorg Med Chem Lett, 2005) one finds Activity, IC50 and CC50 data, which are given here for 22 compounds.

The test system of one assay is Influenza B virus. The assay can be described thus: Inhibitory activity against influenza B virus. Type of assay: functional, organism-based.
The test system of assay [1] is Influenza A virus. The assay can be described thus: Antiviral activity against influenza A H3N2 virus in MDCK cells. Type of assay: functional, organism-based. The method, boiled down: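 Confluent MDCK monolayers were infected with influenza A H3N2 (A3 China/15/90) for 2 h at 37 °C. The inoculum was removed and the cells were treated with a range of compound concentrations. CPE was scored once the virus control reached 4+. The concentration giving 50% reduction of virus-induced CPE was found by Reed–Muench interpolation.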

The subject of assay [2] is Influenza A virus. The assay can be described thus: Cytotoxicity in MDCK cells infected with influenza A H3N2 virus. The assay is classed as functional. A digest of the protocol: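 Confluent MDCK monolayers were infected with influenza A H3N2 (A3 China/15/90) for 2 h at 37 °C, then the inoculum was removed and a range of compound concentrations added. Cultures were read when the virus control reached 4+ CPE. The value is the concentration causing microscopically detectable toxicity in the virus-infected cultures.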

Where [3] appears, read: Influenza A virus, H3N2, MDCK, read-out: IC50.

Molecules are shown by their SMILES. ≈ marks a conversion by molar mass, not a printed value. Calls of active or inactive are those of the source. The calls are words filed in the database; no cut-off is given here. Where only a bound is given, the exact number is not on record here.

The term IC50 denotes the concentration at which inhibition is half-maximal. What is called CC50 is the concentration at which the toxic effect on the cells reaches its halfway point. Take `C/C=C(\C)C(=O)N[C@H](c1nc(-c2nc(C(=O)OC)c(C)o2)cs1)C(C)C`: the result in the assay with Influenza B virus was inactive. For the same compound, the half-maximal inhibitory concentration (IC50) in the assay on Influenza A virus [1] (setting [3]) was found to be 37 µg/mL (≈ 98.1 µM). Besides, it took 231 µg/mL (≈ 612 µM) to reach half-maximal cytotoxicity in the assay with Influenza A virus [2] (CC50).

As to `CCC(=O)N[C@H](c1nc(-c2nc(C(=O)OC)c(C)o2)cs1)C(C)C`, the outcome with Influenza B virus was inactive. Also, in the assay with Influenza A virus [2], the CC50 turned out to be 577 µg/mL (≈ 1640 µM).

`COC(=O)c1coc([C@H](C)NC(=O)c2nc(-c3csc([C@@H](NC(=O)CC=C(C)C)C(C)C)n3)oc2C)n1`: in the assay on Influenza B virus, the outcome was inactive. This compound also gave a CC50 in the assay on Influenza A virus [2] of 577 µg/mL (≈ 1090 µM).

Consider `Cc1oc2nc1C(=O)N[C@@H](C)c1nc(co1)C(=O)N[C@@H](CC(C)C)C(=O)N1CCC[C@H]1C(=O)N[C@@H](C(C)C)c1nc-2cs1` [LEUCAMIDE A], for which the IC50 result in the assay with Influenza A virus [1] (mdck) was “Not Active”. Moreover, the CC50 result with Influenza A virus [2] was “inactive”.

Regarding `C=CCCC(=O)N[C@H](c1nc(-c2nc(C(=O)OC)c(C)o2)cs1)C(C)C`, in the assay with Influenza B virus, the result was inactive. The same compound showed a CC50 with Influenza A virus [2] of 577 µg/mL (≈ 1530 µM).

For the compound `COC(=O)c1nc(-c2csc([C@@H](NC(=O)C3CCC3)C(C)C)n2)oc1C`, the outcome with Influenza B virus was inactive. The same compound had a CC50 with Influenza A virus [2] of 500 µg/mL (≈ 1320 µM).

Take `COC(=O)c1nc(-c2csc([C@@H](NC(=O)CC3=CCCC3)C(C)C)n2)oc1C`: the outcome in the assay with Influenza B virus was inactive. Besides, the 50% cytotoxic concentration (CC50) with Influenza A virus [2] was found to be 333 µg/mL (≈ 826 µM).

As to `NC(=O)c1ncn([C@@H]2O[C@H](CO)[C@@H](O)[C@H]2O)n1` [RIBAVIRIN], the IC50 in the assay on Influenza A virus [1] (setting [3]) was determined as 3.73 µg/mL (≈ 15.3 µM).

`COC(=O)c1nc(-c2csc([C@@H](NC(=O)C3CCCCC3)C(C)C)n2)oc1C`: the result with Influenza B virus was inactive. In addition, in the assay with Influenza A virus [1] (setting [3]), the half-inhibitory concentration (IC50) was 43.6 µg/mL (≈ 107 µM). This compound gave a CC50 with Influenza A virus [2] of 144 µg/mL (≈ 356 µM).

`COC(=O)c1nc(-c2csc([C@@H](NC(=O)c3cccc(F)c3)C(C)C)n2)oc1C`: the result in the assay with Influenza B virus was inactive. Also, the half-inhibitory concentration (IC50) with Influenza A virus [1] (setting [3]) was more than 86.2 µg/mL. This compound showed a CC50 in the assay on Influenza A virus [2] of more than 1000 µg/mL.

As for `COC(=O)c1coc([C@H](C)NC(=O)c2nc(-c3csc([C@@H](NC(=O)c4cccc(F)c4)C(C)C)n3)oc2C)n1`, the result with Influenza B virus was inactive. In addition, the IC50 in the assay with Influenza A virus [1] (setting [3]) came to 77 µg/mL (≈ 139 µM). In addition, the CC50 with Influenza A virus [2] was determined as 577 µg/mL (≈ 1040 µM).

In the case of `CCC(=O)N[C@H](c1nc(-c2nc(C(=O)N[C@@H](C)c3nc(C(=O)OC)co3)c(C)o2)cs1)C(C)C`, in the assay with Influenza B virus, the result was inactive. The compound further gave a CC50 in the assay on Influenza A virus [2] of 577 µg/mL (≈ 1180 µM).

`COC(=O)c1nc(-c2csc([C@@H](NC(=O)CC3=CCCCC3)C(C)C)n2)oc1C`: the result in the assay on Influenza B virus was inactive. Also, the cytotoxic concentration (CC50) in the assay on Influenza A virus [2] was 231 µg/mL (≈ 554 µM).

In the case of `COC(=O)c1nc(-c2csc([C@@H](NC(=O)c3ccccc3OC)C(C)C)n2)oc1C`, in the assay with Influenza B virus, the outcome was inactive. Besides, in the assay on Influenza A virus [1] (setting [3]), the IC50 is 47.7 µg/mL (≈ 111 µM). For the same compound, the half-maximal cytotoxic concentration (CC50) in the assay on Influenza A virus [2] was determined as 333 µg/mL (≈ 776 µM).

On to `COC(=O)c1nc(-c2csc([C@@H](NC(=O)CC=C(C)C)C(C)C)n2)oc1C`, for which the outcome with Influenza B virus was inactive. For the same compound, the IC50 with Influenza A virus [1] (setting [3]) worked out at 192 µg/mL (≈ 492 µM). In addition, the CC50 in the assay with Influenza A virus [2] was more than 1000 µg/mL.

Consider `COC(=O)c1coc([C@H](C)NC(=O)c2nc(-c3csc([C@@H](NC(=O)C4CCCCC4)C(C)C)n3)oc2C)n1`, for which the outcome in the assay with Influenza B virus was inactive. In the assay on Influenza A virus [2], the half-maximal cytotoxic concentration (CC50) is 144 µg/mL (≈ 266 µM).

With `COC(=O)c1nc(-c2csc([C@@H](N)C(C)C)n2)oc1C`, in the assay with Influenza B virus, the result was inactive. The IC50 in the assay with Influenza A virus [1] (setting [3]) came out at 259 µg/mL (≈ 876 µM). Besides, the CC50 in the assay on Influenza A virus [2] was 577 µg/mL (≈ 1950 µM).

Regarding `Cc1oc(-c2csc([C@@H](NC(=O)CC3=CCCC3)C(C)C)n2)nc1C(=O)O`, the outcome in the assay with Influenza B virus was inactive. Also, the IC50 in the assay with Influenza A virus [1] (setting [3]) was 29 µg/mL (≈ 74.5 µM). The compound also gave a CC50 with Influenza A virus [2] of 481 µg/mL (≈ 1230 µM).

`COC(=O)c1coc([C@H](C)NC(=O)c2nc(-c3csc([C@@H](NC(=O)CC4=CCCCC4)C(C)C)n3)oc2C)n1`: in the assay on Influenza B virus, the outcome was inactive. For the same compound, the IC50 in the assay on Influenza A virus [1] (setting [3]) was 44.5 µg/mL (≈ 80 µM). The compound further had a cytotoxic concentration (CC50) in the assay with Influenza A virus [2] of 577 µg/mL (≈ 1040 µM).

Turning to `COc1ccccc1C(=O)N[C@H](c1nc(-c2nc(C(=O)O)c(C)o2)cs1)C(C)C`, in the assay on Influenza B virus, the result was inactive. For the same compound, the half-inhibitory concentration (IC50) with Influenza A virus [1] (setting [3]) was determined as 29 µg/mL (≈ 69.8 µM). The midpoint of cytotoxicity in the assay with Influenza A virus [2], the CC50, lay at 333 µg/mL (≈ 802 µM).

On to `COC(=O)c1nc(-c2csc([C@@H](NC(=O)CCC=C(C)C)C(C)C)n2)oc1C`, for which, in the assay on Influenza B virus, the result was inactive. Further, in the assay on Influenza A virus [1] (setting [3]), the 50% inhibitory concentration (IC50) was determined as 37 µg/mL (≈ 91.3 µM). The compound further had a CC50 in the assay with Influenza A virus [2] of 577 µg/mL (≈ 1420 µM).

Turning to `COC(=O)c1nc(-c2csc([C@@H](NC(=O)C(C)(C)C)C(C)C)n2)oc1C`, in the assay on Influenza B virus, the result was inactive. For the same compound, the midpoint of cytotoxicity in the assay on Influenza A virus [2], the CC50, lay at 577 µg/mL (≈ 1520 µM).
